Experimental data reported in ChEMBL document CHEMBL1124567, “2,4-Diamino-5-benzylpyrimidines and analogues as antibacterial agents. 11. Quinolylmethyl analogues with basic substituents conveying specificity” (J Med Chem, 1989).
≈ marks a conversion by molar mass, not a printed value.

Legend:
[1] = Dissociation constent of compound at 20 degree C; assay type: ADME
Salmonella typhimurium = test: Comparative in vitro antibacterial activity of compound with trimethoprim against Salmonella Typhimurium S 8587; assay type: functional, Salmonella enterica subsp. enterica serovar Typhimurium; conditions: Salmonella enterica
In short: (§1)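 Activity is expressed relative to trimethoprim as the reference, with values above 1 meaning lower activity than the reference. Dilutions were threefold (1:3), and a difference of ± one dilution was not treated as significant.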

Vibrio cholerae = test: Comparative in vitro antibacterial activity of compound with trimethoprim against Vibrio cholerae ATCC 14035; assay type: functional
In short: (§2)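 In vitro activity given as a ratio to trimethoprim, which is tested alongside; values above 1 mean lower activity than trimethoprim. Compounds were tested in serial 1:3 dilutions, and a difference of ±one dilution is treated as not significant.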

Pasteurella multocida = test: Comparative in vitro antibacterial activity of compound with trimethoprim against Pasteurella multocida ATCC 6587; assay type: functional; in short: as §1
Citrobacter freundii = test: Comparative in vitro antibacterial activity of compound with trimethoprim against Citrobacter freundii 2200/77; assay type: functional; in short: as §1
Serratia marcescens = test: Comparative in vitro antibacterial activity of compound with trimethoprim against Serratia marcescens CN2398; assay type: functional; in short: as §1
Klebsiella aerogenes = test: Comparative in vitro antibacterial activity of compound with trimethoprim against Enterobacter aerogenes 2200/86; assay type: functional; in short: as §1
[2] = tested on: Mycolicibacterium smegmatis; test: Comparative in vitro antibacterial activity of compound with trimethoprim against Mycobacterium smegmatis S 3254; assay type: functional; in short: as §1
Streptococcus agalactiae = test: Comparative in vitro antibacterial activity of compound with trimethoprim against Streptococcus agalactiae CN1143; assay type: functional; in short: as §1
[3] = tested on: Bordetella bronchiseptica; test: Comparative in vitro antibacterial activity of compound with trimethoprim against Bordetella bronchiseptica CN385; assay type: functional; in short: as §1
Proteus vulgaris = test: Comparative in vitro antibacterial activity of compound with trimethoprim against Proteus vulgaris CN329; assay type: functional; in short: as §1
Escherichia coli = test: Comparative in vitro antibacterial activity of compound with trimethoprim against Escherichia coli CN314; assay type: functional; in short: as §1
Dihydrofolate reductase = molecular target: T1, Dihydrofolate reductase (Rattus norvegicus, UniProt Q920D2); test: Inhibitory activity against Dihydrofolate reductase in rat liver; assay type: tissue-based; conditions: read-out: I50
T1 sequence (Q920D2 whole entry): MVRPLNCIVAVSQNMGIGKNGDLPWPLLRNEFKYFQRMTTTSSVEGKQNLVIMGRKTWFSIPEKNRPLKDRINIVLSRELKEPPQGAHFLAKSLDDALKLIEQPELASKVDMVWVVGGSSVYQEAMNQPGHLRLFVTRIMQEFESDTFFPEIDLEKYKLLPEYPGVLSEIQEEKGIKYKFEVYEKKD

Proteus mirabilis = test: Comparative in vitro antibacterial activity of compound with trimethoprim against Proteus mirabilis S2409; assay type: functional; in short: as §1
Klebsiella pneumoniae = test: Comparative in vitro antibacterial activity of compound with trimethoprim against Klebsiella pneumoniae CN3632; assay type: functional; in short: as §1
Shigella flexneri = test: Comparative in vitro antibacterial activity of compound with trimethoprim against Shigella flexneri CN6007; assay type: functional; in short: as §1
[4] = Comparative in vitro antibacterial activity of compound with trimethoprim against Salmonella typhi CN512; assay type: functional, salmonella typhosa; in short: as §2
Streptococcus pyogenes = test: Comparative in vitro antibacterial activity of compound with trimethoprim against Streptococcus pyogenes CN10; assay type: functional; in short: as §1
Staphylococcus aureus = test: Comparative in vitro antibacterial activity of compound with trimethoprim against Staphylococcus aureus CN491; assay type: functional; in short: as §1
Enterococcus faecalis = test: Comparative in vitro antibacterial activity of compound with trimethoprim against Streptococcus faecalis CN478; assay type: functional; in short: as §1
[5] = Dissociation constant of compound at 25 degree C; assay type: physicochemical

| SMILES | MIC (Salmonella typhimurium) [µg/mL] | MIC (Vibrio cholerae) [µg/mL] | MIC (Pasteurella multocida) [µg/mL] | MIC (Citrobacter freundii) [µg/mL] | MIC (Serratia marcescens) [µg/mL] | MIC (Klebsiella aerogenes) [µg/mL] | MIC [2] [µg/mL] | MIC (Streptococcus agalactiae) [µg/mL] | MIC [3] [µg/mL] | MIC (Proteus vulgaris) [µg/mL] | MIC (Escherichia coli) [µg/mL] | IC50 (Dihydrofolate reductase) [µM] | MIC (Proteus mirabilis) [µg/mL] | MIC (Klebsiella pneumoniae) [µg/mL] | MIC (Shigella flexneri) [µg/mL] | MIC [4] [µg/mL] | MIC (Streptococcus pyogenes) [µg/mL] | MIC (Staphylococcus aureus) [µg/mL] | MIC (Enterococcus faecalis) [µg/mL] | pKa [5] | also measured |
| --- | --- | --- | --- | --- | --- | --- | --- | --- | --- | --- | --- | --- | --- | --- | --- | --- | --- | --- | --- | --- | --- |
| Brc1ccc2ncccc2c1 |  |  |  |  |  |  |  |  |  |  |  |  |  |  |  |  |  |  |  |  | pKa [1]: 3.91 |
| Cc1cc(N2CCOCC2)nc2c(C)cc(Cc3cnc(N)nc3N)cc12 | 30 (≈ 82.3 µM) | 3 (≈ 8.23 µM) | 10 (≈ 27.4 µM) | 10 (≈ 27.4 µM) | 100 (≈ 274 µM) | 30 (≈ 82.3 µM) | 3 (≈ 8.23 µM) | 0.3 (≈ 0.823 µM) | 3 (≈ 8.23 µM) | 100 (≈ 274 µM) | 30 (≈ 82.3 µM) | 410 | 30 (≈ 82.3 µM) | 10 (≈ 27.4 µM) | 30 (≈ 82.3 µM) | 30 (≈ 82.3 µM) | 1 (≈ 2.74 µM) | 0.3 (≈ 0.823 µM) | 0.3 (≈ 0.823 µM) |  |  |
| Nc1ccnc2ccccc12 [QUINOLIN-4-AMINE] |  |  |  |  |  |  |  |  |  |  |  |  |  |  |  |  |  |  |  |  | pKa [1]: 9.13 |
| COc1cc(Br)cc2c(N(C)C)cc(C)nc12 |  |  |  |  |  |  |  |  |  |  |  |  |  |  |  |  |  |  |  | 8.18 |  |
| CCCCCc1cc(OC)c2cc(Cc3cnc(N)nc3N)cc(OC)c2n1 | 30 (≈ 78.6 µM) | 3 (≈ 7.86 µM) | 10 (≈ 26.2 µM) | 10 (≈ 26.2 µM) | 30 (≈ 78.6 µM) | 10 (≈ 26.2 µM) | 10 (≈ 26.2 µM) | 0.3 (≈ 0.786 µM) | 10 (≈ 26.2 µM) | 100 (≈ 262 µM) | 10 (≈ 26.2 µM) |  | 30 (≈ 78.6 µM) | 30 (≈ 78.6 µM) | 30 (≈ 78.6 µM) | 30 (≈ 78.6 µM) | 3 (≈ 7.86 µM) | 0.3 (≈ 0.786 µM) | 1 (≈ 2.62 µM) |  |  |
| COc1cc(C)nc2c(OC)cc(Br)cc12 |  |  |  |  |  |  |  |  |  |  |  |  |  |  |  |  |  |  |  | 6.39 |  |
| Cc1cc(N(C)C)nc2ccc(Br)cc12 |  |  |  |  |  |  |  |  |  |  |  |  |  |  |  |  |  |  |  | 7.34 |  |
| COc1cc(C)nc2c(OC)cc(Cc3cnc(N)nc3N)cc12 | 3 (≈ 9.22 µM) | 1 (≈ 3.07 µM) | 3 (≈ 9.22 µM) | 3 (≈ 9.22 µM) | 3 (≈ 9.22 µM) | 10 (≈ 30.7 µM) | 3 (≈ 9.22 µM) | 1 (≈ 3.07 µM) | 10 (≈ 30.7 µM) | 3 (≈ 9.22 µM) | 3 (≈ 9.22 µM) | 49 | 10 (≈ 30.7 µM) | 10 (≈ 30.7 µM) | 3 (≈ 9.22 µM) | 10 (≈ 30.7 µM) | 0.3 (≈ 0.922 µM) | 0.3 (≈ 0.922 µM) | 1 (≈ 3.07 µM) |  |  |
| COc1cc(Cc2cnc(N)nc2N)cc2c(N(C)C)cc(C)nc12 | 100 (≈ 295 µM) | 10 (≈ 29.5 µM) | 100 (≈ 295 µM) | > 300 | > 300 | 300 (≈ 886 µM) | 100 (≈ 295 µM) | 30 (≈ 88.6 µM) | 30 (≈ 88.6 µM) | > 100 | > 10 | 70 | > 30 | > 300 | 30 (≈ 88.6 µM) | 100 (≈ 295 µM) | 10 (≈ 29.5 µM) | 30 (≈ 88.6 µM) | 100 (≈ 295 µM) |  |  |
